Test results reported in ChEMBL document CHEMBL1124921, “Alpha-diketone and alpha-keto ester derivatives of N-protected amino acids and peptides as novel inhibitors of cysteine and serine proteinases” (J Med Chem, 1990).
Where a SMILES comes first, the peptide text is derived from it. The star is where a group is joined. Cbz = O=C(OCc1ccccc1)*

What was measured:
Chymotrypsinogen A = Chymotrypsinogen A (Bos taurus, UniProt P00766); experiment: Inhibition of alpha-chymotrypsin
In short: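 Commercial α-chymotrypsin was assayed continuously with N-Suc-Ala-Ala-Pro-Phe-p-nitroanilide as substrate in HEPES buffer instead of Tris. […] Errors under 30%.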

[1] = Inhibition of Calpain; parameters: species or system Gallus gallus
In short: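 Calpain purified from chicken gizzard, run as a continuous enzyme assay following a previously published method. Apparent dissociation constants Ki were derived for competitive inhibition; errors under 30%.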

Ki (Chymotrypsinogen A) [µM]	Ki [1] [µM]	Compound
0.06	0.4	COC(=O)C(=O)[C@H](Cc1ccccc1)NC(=O)[C@@H](NC(=O)OCc1ccccc1)C(C)C
7.7	> 1000	O=C(N[C@@H](Cc1ccccc1)C(=O)C(F)F)c1ccccc1
64	4	O=C[C@H](Cc1ccccc1)NC(=O)c1ccccc1
1.2	250	CC(=O)C(=O)[C@H](Cc1ccccc1)NC(=O)OCc1ccccc1
0.13	92	CCOC(=O)C(=O)[C@H](Cc1ccccc1)NC(=O)OCc1ccccc1
0.15	150	COC(=O)C(=O)[C@H](Cc1ccccc1)NC(=O)c1ccccc1
360	3	O=C[C@H](Cc1ccccc1)NC(=O)OCc1ccccc1
	> 2000	CC(=O)[C@H](Cc1ccccc1)NC(=O)OCc1ccccc1
0.06	0.6	CCOC(=O)C(=O)[C@H](Cc1ccccc1)NC(=O)[C@@H](NC(=O)OCc1ccccc1)C(C)C
54	0.01	CC(C)[C@H](NC(=O)OCc1ccccc1)C(=O)N[C@H](C=O)Cc1ccccc1 (Cbz-Val-Phe-aldehyde)
45	> 180	CC(C)[C@H](NC(=O)OCc1ccccc1)C(=O)N[C@H](Cc1ccccc1)C(=O)C(F)(F)F
0.2	0.7	CC(=O)C(=O)[C@H](Cc1ccccc1)NC(=O)[C@@H](NC(=O)OCc1ccccc1)C(C)C
2.4	> 180	CC(C)[C@H](NC(=O)OCc1ccccc1)C(=O)N[C@@H](Cc1ccccc1)C(=O)C(F)(F)F
2.3	> 1000	O=C(N[C@@H](Cc1ccccc1)C(=O)C(F)(F)F)c1ccccc1
